Screens deposited in PubChem BioAssay by several laboratories.
The list is not random: actives were taken first. Their share in the collection is about 1.3%.
STK33 kinase inh – blocks human STK33 kinase activity. Q9BYT3. purified STK33, MBP phosphorylation, ADP-Glo luminescence. inhibition, % at 10 µM. hit rate 0.073% among 320,000. AID 2661;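 active = inhibition at or above 25%, using the most active replicate where run in duplicate; inactive = inhibition below 25%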
Target sequence (Q9BYT3 whole entry, looked up): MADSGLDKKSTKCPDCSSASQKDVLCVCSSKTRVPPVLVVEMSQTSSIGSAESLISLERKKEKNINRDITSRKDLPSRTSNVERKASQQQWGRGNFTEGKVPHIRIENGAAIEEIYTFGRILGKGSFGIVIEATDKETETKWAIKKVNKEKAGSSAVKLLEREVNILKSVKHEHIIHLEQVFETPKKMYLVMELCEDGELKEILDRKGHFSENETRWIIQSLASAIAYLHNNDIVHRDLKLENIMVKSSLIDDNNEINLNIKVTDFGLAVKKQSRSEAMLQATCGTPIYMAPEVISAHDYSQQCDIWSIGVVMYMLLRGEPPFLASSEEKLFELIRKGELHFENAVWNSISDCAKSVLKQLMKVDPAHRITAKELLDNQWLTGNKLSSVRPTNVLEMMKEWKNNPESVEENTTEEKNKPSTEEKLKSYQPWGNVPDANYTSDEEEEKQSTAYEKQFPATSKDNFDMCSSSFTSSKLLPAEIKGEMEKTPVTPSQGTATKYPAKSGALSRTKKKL
GSK3 alpha inh – inhibitors of human GSK-3 alpha kinase | P49840 | inhibition, % at 10 µM | ADP-Glo luminescence, 60 min | hit rate 0.1% among 320,000;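 active = more than half of replicates show inhibition above 20%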;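 note: GST-tagged GSK-3 alpha with peptide substrate and 25 µM ATP; 0% = DMSO neutral wells and 100% = GW8510 positive control wells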
LANA-H2B inh – blocks KSHV LANA binding to histone H2A/H2B. Q9QR71. cell-free LANA-H2A/H2B peptide, fluorescence polarization. inhibition, % (concentration not given with the values). hit rate 0.6% among 320,000. AID 2629; in the data active = inhibition mostly above about 10%, no sharp cut-off; inactive = mostly below about 6.7%
TAG inh – reduces triacylglycerol accumulation in H9c2 cells. hit rate 0.66% among 230,000. inhibition, % at 12.5 µM. Nile Red lipid (TAG) fluorescence; cells loaded with 200 µM oleic acid;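 active = pattern-corrected inhibition of lipid staining of at least 50% with the nuclear-stain viability signal not falling by more than 50%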;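 note: 0% = DMSO wells and 100% = triacsin C control wells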
GSK3beta inhib – blocks human GSK3beta kinase activity; P49841; GST-GSK3beta kinase, ADP-Glo luminescence, 60 min; stronger effect = lower value; activity score (negative = inhibition), % at 10 µM; hit rate 0.038% among 300,000; AID 2097;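 active = more than half of replicate wells score below -50%, meaning over 50% inhibition versus plate controls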;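 note: 0% = median DMSO wells and -100% = median GW8510 positive control wells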
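Assay system: GST-tagged human GSK3beta kinase, cell-free; Input: 1.6 ng GSK3beta; Medium: Tris/MgCl2 kinase buffer; Timing: 60 min enzyme reaction, room temperature; Signal: ADP-Glo luminescence quantifying ADP generated by kinase; Evaluation: score relative to plate controls; Benchmarks: DMSO neutral wells and GW8510 at 20 µM as positive.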
Hep lipid drop – modulators of hepatic lipid droplet formation. AID 1656. AML12 mouse hepatocytes, oleate lipid droplets, BODIPY imaging. inhibition, % at 6.5 µM. hit rate 0.4% among 240,000;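 active = lipid droplet intensity inhibited by at least 50%, with more than 500 cells counted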
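Assay system: AML12 hepatocytes (mouse) / Also added: 100 µM oleic acid challenge / Times: overnight treatment with compound plus oleate / Detection: high-content imaging of BODIPY-stained droplets and DAPI nuclei / Evaluation: % inhibition of lipid droplet signal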
Numbers without * were called inactive; x = no result given; + = active, no number.

SMILES | STK33 kinase inh | GSK3 alpha inh | LANA-H2B inh | TAG inh | GSK3beta inhib | Hep lipid drop
CCc1nc2c(OCC(=O)c3ccc(F)cc3)cccn2c1N(C)C(=O)c1ccccc1F | x | x | x | 10 | x | x
CC(=O)N1CCN(c2ccc(NC(=O)c3cccc(Cl)c3)cc2)CC1 | -2 | -1 | 0 | x | x | 4
Cc1cccc(N2C(=O)c3cccc4c(N)ccc(c34)C2=O)c1 | 0 | -1 | 61* | x | 0 | 6
CCN1C(=O)c2cccc3c(Cl)ccc(c23)C1=O | 1 | x | -2 | -13 | 0 | 1
CCN(CC)S(=O)(=O)c1cccc(C(=O)N[C@H](C(=O)OCC(=O)Nc2ccccc2)C(C)C)c1 | -2 | -1 | 1 | -8 | 1 | 10
S=C(NCc1cccs1)Nc1cc(Cl)cc(Cl)c1 | -1 | 1 | 21* | -6 | 5 | 1
COCCCn1c(=O)cc(C)[nH]c1=S | -1 | 0 | 15* | -4 | 5 | 1
COC(=O)c1[nH]c2ccc(F)cc2c1NC(=O)C1=COCCO1 | 0 | 3 | 11* | 0 | 3 | 13
CS(=O)(=O)Nc1ccc([N+](=O)[O-])cc1Oc1ccccc1 | -1 | -2 | 32* | 23 | 1 | 7
O=C(O)c1cccc(Nc2nc(-c3cccnc3)nc3ccccc23)c1 | 32* | 44 | 6 | 3 | -1 | 11
COc1ccc(CCNC(=O)CSc2nc(O)cc(=O)[nH]2)cc1OC | -1 | -3 | 2 | -8 | 2 | -8
CN1/C(=C\C=C(/C#N)C(=O)Nc2ccc(Cl)cc2)C(C)(C)c2ccccc21 | -2 | -2 | -6 | x | 3 | 5
CCN(CC)CCC(=O)Nc1cccc2c1C(=O)c1ccccc1C2=O | 12 | 3 | -4 | 93* | -3 | -66
CCN(CC(=O)Nc1ccc(NC(C)=O)cc1)C(=O)C1CCCC1 | -2 | 2 | 103* | 8 | x | x
Cc1ccc(NC(=O)CSc2ncccn2)cc1F | 0 | 1 | 1 | 8 | 2 | 43
CCCN(CCC)Cc1c(C(=O)N/N=C/c2ccc(C)o2)nnn1-c1nonc1N | -1 | -3 | 5 | x | 3 | -21
O=C(CC1CCCCC1)OCn1nnc2ccccc2c1=O | -1 | 1 | -1 | 2 | 0 | 3
COc1ccccc1OCCNC(=O)c1cccc(S(=O)(=O)N2CCN(C)CC2)c1 | -2 | 0 | -5 | 13 | 1 | -2
CC(C)C12CN3CC(C(C)C)(CN(C1)C3c1ccccc1)C2O (centres undefined) | -3 | 0 | 8.5* | x | 2 | x
COc1cccc(NC2=C(NCCO)C(=O)c3ccccc3C2=O)c1 | -2 | -2 | -5 | 35 | 1 | 5
CCCCOc1ccc(NC(=O)CSc2cccc3cccnc23)cc1 | 0 | 0 | 5 | 12 | -4 | 31
COCCCNc1ccn2nc(-c3ccccc3)cc2n1 | x | x | x | 3 | x | x
O=C(CN1C(=O)c2ccccc2C1=O)Nc1ccc(S(=O)(=O)NCC2CCCO2)cc1 (centres undefined) | 0 | -1 | -3 | x | -2 | 22
CC(C)NC(=S)Nc1ccc2cn[nH]c2c1 | 58* | 48 | 2 | x | -4 | 6
CCOc1cccc(C2C(C(=O)c3ccc(C)o3)=C(O)C(=O)N2c2nccs2)c1 (centres undefined) | 3 | 0 | 15* | -27 | -2 | x
O=C(Cn1nc(Cc2cccnc2)c2ccccc2c1=O)Nc1ccccc1F | 0 | 1 | 16* | -15 | 1 | 5
CCc1cc(-c2[nH]ncc2-c2ccc3c(c2)OCO3)c(O)cc1O | 5 | 7 | -8.4* | x | -2 | 6
CCOC(=O)C(=O)N(C)c1c(CC)nc2c(OCc3ccccc3C)cccn12 | x | x | x | 3 | x | x
Cc1ccc(NC2=C([N+](=O)[O-])CS(=O)(=O)C2)cc1 | 0 | -4 | 28* | x | 6 | -2
C=CC[C@H](CC(=O)N(CCO)Cc1ccccc1)C(=O)N[C@@H](COC(=O)[C@@H](CC=C)Cc1ccc(F)cc1)Cc1c[nH]c2ccccc12 | 0 | 0 | x | 34 | x | x
